Laboratory results taken from ChEMBL document CHEMBL1142071, “Coproduction of novel 16S rRNA methylase RmtD and metallo-beta-lactamase SPM-1 in a panresistant Pseudomonas aeruginosa isolate from Brazil” (2007).
Converted amounts (≈) assume the structure as drawn.

How the values were obtained:
Format in all cases: functional
Pseudomonas aeruginosa = test: Antimicrobial activity against Pseudomonas aeruginosa PA0905
How it was run: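 The clinical urine isolate was collected in 2005 in Sorocaba, Brazil. Aminoglycoside MICs were determined by CLSI agar dilution, with E. coli ATCC 25922 as the control strain. β-Lactam, ciprofloxacin and colistin MICs were determined by Etest.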

Escherichia coli [1] = test: Antimicrobial activity against Escherichia coli XL1-Blue pPA95S29
How it was run: (§1)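 Aminoglycoside MICs were determined by CLSI agar dilution, with E. coli ATCC 25922 as the control strain. The host was E. coli XL1-Blue carrying pBluescript II SK(+), either as vector alone or as a ligated Sau3AI partial digest of the cloned resistance plasmid. Transformants were selected on LB agar with 50 μg/ml ampicillin plus 10 μg/ml amikacin.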

Escherichia coli [2] = test: Antimicrobial activity against Escherichia coli XL1-Blue [pBluescript 2 SK(+); how it was run: as §1

Compound	MIC (Pseudomonas aeruginosa) [µg/mL]	MIC (Escherichia coli [1]) [µg/mL]	MIC (Escherichia coli [2]) [µg/mL]
C[C@H]1[C@H](NC(=O)/C(=N\OC(C)(C)C(=O)O)c2csc(N)n2)C(=O)N1S(=O)(=O)O [AZTREONAM]	8 (≈ 18.4 µM)	–	–
CN[C@@H]1[C@H](O[C@H]2[C@H](O[C@H]3[C@H](O)[C@@H](O)[C@H](N=C(N)N)[C@@H](O)[C@@H]3N=C(N)N)O[C@@H](C)[C@]2(O)C=O)O[C@@H](CO)[C@H](O)[C@H]1O [STREPTOMYCIN]	128 (≈ 220 µM)	1 (≈ 1.72 µM)	0.5 (≈ 0.86 µM)
C[C@@H](O)[C@H]1C(=O)N2C(C(=O)O)=C(S[C@@H]3CN[C@H](C(=O)N(C)C)C3)[C@H](C)[C@H]12 [MEROPENEM]	> 32	–	–
CO/N=C(\C(=O)N[C@@H]1C(=O)N2C(C(=O)[O-])=C(C[N+]3(C)CCCC3)CS[C@H]12)c1csc(N)n1 [CEFEPIME]	> 256	–	–
NC[C@H]1O[C@H](O[C@H]2[C@H](O)[C@@H](O[C@H]3O[C@H](CO)[C@@H](O)[C@H](N)[C@H]3O)[C@H](N)C[C@@H]2N)[C@H](N)C[C@@H]1O [TOBRAMYCIN]	256 (≈ 548 µM)	64 (≈ 137 µM)	0.06 (≈ 0.128 µM)
O=C(O)c1cn(C2CC2)c2cc(N3CCNCC3)c(F)cc2c1=O [CIPROFLOXACIN]	> 32	–	–
CC(C)(O/N=C(\C(=O)N[C@@H]1C(=O)N2C(C(=O)[O-])=C(C[n+]3ccccc3)CS[C@H]12)c1csc(N)n1)C(=O)O [CEFTAZIDIME]	> 256	–	–
C[C@@H](O)[C@H]1C(=O)N2C(C(=O)O)=C(SCCNC=N)C[C@H]12 [IMIPENEM ANHYDROUS]	> 32	–	–
NC[C@@H]1O[C@H](O[C@H]2[C@@H](O)[C@H](O[C@@H]3[C@@H](O)[C@H](N)C[C@H](N)[C@H]3O[C@H]3O[C@H](CN)[C@@H](O)[C@H](O)[C@H]3N)O[C@@H]2CO)[C@H](N)[C@@H](O)[C@@H]1O [FRAMYCETIN]	64 (≈ 104 µM)	0.12 (≈ 0.195 µM)	0.12 (≈ 0.195 µM)
NCC[C@H](O)C(=O)N[C@@H]1C[C@H](N)[C@@H](O[C@H]2O[C@H](CN)CC[C@H]2N)[C@H](O)[C@H]1O[C@H]1O[C@H](CO)[C@@H](O)[C@H](N)[C@H]1O [ARBEKACIN]	> 256	> 256	0.25 (≈ 0.452 µM)
NCC[C@H](O)C(=O)N[C@@H]1C[C@H](N)[C@@H](O[C@H]2O[C@H](CN)[C@@H](O)[C@H](O)[C@H]2O)[C@H](O)[C@H]1O[C@H]1O[C@H](CO)[C@@H](O)[C@H](N)[C@H]1O [AMIKACIN]	> 256	> 256	0.5 (≈ 0.854 µM)
CN[C@@H]1[C@@H](O[C@H]2O[C@H](CO)[C@@H](N)[C@H](O)[C@H]2O)OC2C[C@@H](N)[C@@H](O[C@H]3[C@H](O)[C@@H](O)[C@H](N)C[C@@H]3N)OC2[C@@H]1O (some centres undefined) [APRAMYCIN]	32 (≈ 59.3 µM)	2 (≈ 3.71 µM)	2 (≈ 3.71 µM)
